According to ChEMBL document CHEMBL4371006, “Discovery of N-[4-(Quinolin-4-yloxy)phenyl]benzenesulfonamides as Novel AXL Kinase Inhibitors” (J Med Chem, 2018):
≈ marks a conversion by molar mass, not a printed value.

Key:
[1] = Clearance in mouse at 1 to 2 mg/kg, iv by LC/MS/MS analysis; format: ADME, organism-based; conditions: in vivo
[2] = target: Mitogen-activated protein kinase kinase kinase kinase 5 (Homo sapiens, UniProt Q9Y4K4); assay: Binding affinity to MAP4K5 in SILAC-labeled human MDA-MB-231 cells lysate by mass spectrometry based kinAffinity assay; format: subcellular
Procedure, shortened: (§1)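 Chemical proteomics: MDA-MB-231 lysate bound to matrix of immobilized broad kinase inhibitors at several densities (BC50), then competed with increasing free compound (CC50); proteins quantified by mass spectrometry, Kd via Cheng-Prusoff. Two competition formats run in parallel to check equilibrium.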

[3] = Intrinsic clearance in mouse liver microsomes at 5 uM after 60 mins in presence of NADPH by LC-MS/MS analysis; format: ADME, Microsome; conditions: read-out: CLH
Procedure, shortened: (§2)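 Compound at 5 µM with 1 mg/mL human or mouse liver microsomes plus an NADPH-regenerating system, in 100 mM potassium phosphate at 37°C. Reactions were stopped with acetonitrile at sampling times. Percent remaining versus time 0 was measured by HPLC, in duplicate.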

[4] = Intrinsic clearance in human liver microsomes at 5 uM after 60 mins in presence of NADPH by LC-MS/MS analysis; format: ADME, Microsome; conditions: read-out: CLH; procedure, shortened: as §2
[5] = target: Epidermal growth factor receptor (Homo sapiens, UniProt P00533); assay: Binding affinity to EGFR in SILAC-labeled human MDA-MB-231 cells lysate by mass spectrometry based kinAffinity assay; format: subcellular; procedure, shortened: as §1
[6] = Protein binding in mouse plasma; format: ADME, cell-free; conditions: read-out: PPB (converted)
[7] = Apparent permeability from apical to basolateral side in human Caco2 cells at 10 uM after 2 hrs by LC-MS/MS analysis; format: ADME, cell-based; conditions: Caco-2
Procedure, shortened: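 Caco-2 cells differentiated three weeks in 96-well format, monolayer integrity checked by Lucifer yellow transport. Compound at 10 µM for 2 h; apical buffer HBSS/10 mM HEPES/glucose pH 6.5 with 100 µM Lucifer yellow, basolateral buffer pH 7.4. Papp = (dQ/dt)/C0A; efflux ratio Papp(B→A)/Papp(A→B).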

[8] = Apparent half-life of the terminal disposition phase in mouse at 3 mg/kg, iv by LC/MS/MS analysis; conditions: in vivo, read-out: t1/2 lambda z (converted)
[9] = target: Serine/threonine-protein kinase PLK4 (Homo sapiens, UniProt O00444); assay: Binding affinity to PLK4 in SILAC-labeled human MDA-MB-231 cells lysate by mass spectrometry based kinAffinity assay; format: subcellular
Sequence of Serine/threonine-protein kinase PLK4 (O00444 whole entry): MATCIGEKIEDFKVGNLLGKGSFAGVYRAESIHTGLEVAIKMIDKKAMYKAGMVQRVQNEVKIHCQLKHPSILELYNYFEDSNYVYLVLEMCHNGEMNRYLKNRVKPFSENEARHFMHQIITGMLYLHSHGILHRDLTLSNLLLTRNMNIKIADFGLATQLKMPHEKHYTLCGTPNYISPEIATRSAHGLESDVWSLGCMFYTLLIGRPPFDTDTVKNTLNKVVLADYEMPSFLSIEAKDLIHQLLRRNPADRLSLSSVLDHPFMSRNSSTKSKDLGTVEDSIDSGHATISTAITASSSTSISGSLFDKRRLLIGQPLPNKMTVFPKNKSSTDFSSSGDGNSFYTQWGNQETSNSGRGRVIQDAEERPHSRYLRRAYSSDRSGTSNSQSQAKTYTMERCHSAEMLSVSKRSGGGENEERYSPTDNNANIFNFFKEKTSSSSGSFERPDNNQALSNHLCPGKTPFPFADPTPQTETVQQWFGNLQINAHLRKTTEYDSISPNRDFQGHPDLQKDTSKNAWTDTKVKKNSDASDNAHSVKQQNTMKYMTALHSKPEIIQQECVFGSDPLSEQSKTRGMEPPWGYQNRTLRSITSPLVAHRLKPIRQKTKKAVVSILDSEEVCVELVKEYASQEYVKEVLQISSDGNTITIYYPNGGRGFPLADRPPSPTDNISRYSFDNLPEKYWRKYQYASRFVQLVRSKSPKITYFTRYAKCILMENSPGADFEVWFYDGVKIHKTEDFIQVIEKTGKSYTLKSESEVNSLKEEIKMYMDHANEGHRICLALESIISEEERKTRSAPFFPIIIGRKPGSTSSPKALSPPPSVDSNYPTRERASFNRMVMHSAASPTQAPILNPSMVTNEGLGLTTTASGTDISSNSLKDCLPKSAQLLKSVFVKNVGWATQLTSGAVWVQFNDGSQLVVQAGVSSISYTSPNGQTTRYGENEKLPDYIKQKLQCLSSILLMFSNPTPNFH
Procedure, shortened: (§3)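 MDA-MB-231 lysate applied to KinAffinity matrix of immobilized broadband kinase inhibitors at graded densities to obtain BC50 per target. Competition then run with increasing free compound to give CC50; Kd derived by Cheng-Prusoff. Two competition experiments in parallel to check equilibrium, one with lysate pre-incubated with compound before adding matrix. Quantitation by mass spectrometry.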

[10] = AUC (0 to tz) in mouse at 1 to 2 mg/kg, iv by LC/MS/MS analysis; format: ADME, organism-based; conditions: in vivo
Procedure, shortened: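 Male ICR mice (27 ± 5 g, n = 3) dosed iv via tail vein at 2 or 1 mg/kg in 30% PEG400/5% ethanol in water. Jugular blood (0.3 mL, heparin) sampled at set times over 24 h or more; plasma separated, acetonitrile-precipitated, drug quantified by LC/MS/MS; parameters from noncompartmental-type software estimation.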

[11] = target: Cyclin-G-associated kinase (Homo sapiens, UniProt O14976); assay: Binding affinity to GAK in SILAC-labeled human MDA-MB-231 cells lysate by mass spectrometry based kinAffinity assay; format: subcellular; procedure, shortened: as §1
Sequence of Cyclin-G-associated kinase (O14976 whole entry): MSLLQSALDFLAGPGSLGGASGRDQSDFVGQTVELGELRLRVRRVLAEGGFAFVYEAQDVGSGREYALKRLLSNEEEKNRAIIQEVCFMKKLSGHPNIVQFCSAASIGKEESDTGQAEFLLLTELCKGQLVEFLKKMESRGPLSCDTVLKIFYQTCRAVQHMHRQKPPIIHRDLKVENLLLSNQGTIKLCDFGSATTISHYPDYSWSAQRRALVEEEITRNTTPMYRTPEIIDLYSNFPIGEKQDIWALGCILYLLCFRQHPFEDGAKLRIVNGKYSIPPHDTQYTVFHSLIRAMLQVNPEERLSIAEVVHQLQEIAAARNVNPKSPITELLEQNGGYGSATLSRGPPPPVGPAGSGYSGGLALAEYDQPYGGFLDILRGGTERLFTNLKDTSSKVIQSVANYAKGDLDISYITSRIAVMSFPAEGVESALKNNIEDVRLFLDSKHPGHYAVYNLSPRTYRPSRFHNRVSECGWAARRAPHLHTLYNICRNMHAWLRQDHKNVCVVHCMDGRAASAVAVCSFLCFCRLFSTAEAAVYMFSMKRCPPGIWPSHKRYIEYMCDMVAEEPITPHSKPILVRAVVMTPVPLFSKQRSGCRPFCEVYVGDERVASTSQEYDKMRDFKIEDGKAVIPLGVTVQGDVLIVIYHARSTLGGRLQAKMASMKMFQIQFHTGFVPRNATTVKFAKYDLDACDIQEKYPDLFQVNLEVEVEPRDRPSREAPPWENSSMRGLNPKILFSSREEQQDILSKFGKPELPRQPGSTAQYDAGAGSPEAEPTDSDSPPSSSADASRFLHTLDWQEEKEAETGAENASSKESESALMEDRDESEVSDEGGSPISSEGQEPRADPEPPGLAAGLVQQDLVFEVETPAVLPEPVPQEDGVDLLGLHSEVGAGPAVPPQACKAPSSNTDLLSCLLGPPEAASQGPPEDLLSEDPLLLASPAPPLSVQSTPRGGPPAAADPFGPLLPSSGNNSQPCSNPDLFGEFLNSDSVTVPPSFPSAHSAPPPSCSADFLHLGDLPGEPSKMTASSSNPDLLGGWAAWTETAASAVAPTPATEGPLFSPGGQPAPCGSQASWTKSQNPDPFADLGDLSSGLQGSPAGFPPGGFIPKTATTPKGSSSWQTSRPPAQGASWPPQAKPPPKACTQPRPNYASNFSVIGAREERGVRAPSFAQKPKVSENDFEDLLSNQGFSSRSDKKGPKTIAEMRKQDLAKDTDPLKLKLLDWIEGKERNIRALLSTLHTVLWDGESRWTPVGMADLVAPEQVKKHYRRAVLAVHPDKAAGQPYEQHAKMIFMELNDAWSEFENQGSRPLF

[12] = target: Tyrosine-protein kinase CSK (Homo sapiens, UniProt P41240); assay: Binding affinity to CSK in SILAC-labeled human MDA-MB-231 cells lysate by mass spectrometry based kinAffinity assay; format: subcellular; procedure, shortened: as §1
Sequence of Tyrosine-protein kinase CSK (P41240 whole entry): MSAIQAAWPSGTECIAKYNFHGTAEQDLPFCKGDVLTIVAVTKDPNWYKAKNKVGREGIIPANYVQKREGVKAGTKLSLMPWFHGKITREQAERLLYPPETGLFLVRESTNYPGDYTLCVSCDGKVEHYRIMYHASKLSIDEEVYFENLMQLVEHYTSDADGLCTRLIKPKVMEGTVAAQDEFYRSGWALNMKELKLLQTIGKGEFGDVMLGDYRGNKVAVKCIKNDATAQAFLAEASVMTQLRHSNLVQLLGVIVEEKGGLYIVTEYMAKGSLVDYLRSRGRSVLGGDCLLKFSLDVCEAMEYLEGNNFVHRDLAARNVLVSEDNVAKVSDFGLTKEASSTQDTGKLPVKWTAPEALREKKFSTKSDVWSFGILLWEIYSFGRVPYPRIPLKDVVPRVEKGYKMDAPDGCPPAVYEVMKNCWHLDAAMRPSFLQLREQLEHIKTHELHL

[13] = Stability in human plasma assessed as parent compound remaining; format: ADME, cell-free
[14] = target: Serine/threonine-protein kinase SIK2 (Homo sapiens, UniProt Q9H0K1); assay: Binding affinity to QIK in SILAC-labeled human MDA-MB-231 cells lysate by mass spectrometry based kinAffinity assay; format: subcellular; procedure, shortened: as §3
[15] = target: Dual specificity mitogen-activated protein kinase kinase 2 (Homo sapiens, UniProt P36507); assay: Binding affinity to MAP2K2 in SILAC-labeled human MDA-MB-231 cells lysate by mass spectrometry based kinAffinity assay; format: subcellular; procedure, shortened: as §1
Sequence of Dual specificity mitogen-activated protein kinase kinase 2 (P36507 whole entry): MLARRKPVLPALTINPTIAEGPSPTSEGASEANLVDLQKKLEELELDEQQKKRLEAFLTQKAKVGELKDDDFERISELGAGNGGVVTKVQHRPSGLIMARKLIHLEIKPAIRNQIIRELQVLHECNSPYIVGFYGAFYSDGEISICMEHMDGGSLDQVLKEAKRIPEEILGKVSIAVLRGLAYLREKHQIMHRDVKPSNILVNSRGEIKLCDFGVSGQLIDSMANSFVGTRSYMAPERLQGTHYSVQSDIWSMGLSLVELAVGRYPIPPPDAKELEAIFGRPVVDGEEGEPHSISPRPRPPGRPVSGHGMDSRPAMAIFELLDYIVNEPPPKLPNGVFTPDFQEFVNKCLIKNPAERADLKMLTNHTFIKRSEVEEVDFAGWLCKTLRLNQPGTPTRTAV

[16] = target: Tyrosine-protein kinase Yes (Homo sapiens, UniProt P07947); assay: Binding affinity to YES in SILAC-labeled human MDA-MB-231 cells lysate by mass spectrometry based kinAffinity assay; format: subcellular; procedure, shortened: as §3
Sequence of Tyrosine-protein kinase Yes (P07947 whole entry): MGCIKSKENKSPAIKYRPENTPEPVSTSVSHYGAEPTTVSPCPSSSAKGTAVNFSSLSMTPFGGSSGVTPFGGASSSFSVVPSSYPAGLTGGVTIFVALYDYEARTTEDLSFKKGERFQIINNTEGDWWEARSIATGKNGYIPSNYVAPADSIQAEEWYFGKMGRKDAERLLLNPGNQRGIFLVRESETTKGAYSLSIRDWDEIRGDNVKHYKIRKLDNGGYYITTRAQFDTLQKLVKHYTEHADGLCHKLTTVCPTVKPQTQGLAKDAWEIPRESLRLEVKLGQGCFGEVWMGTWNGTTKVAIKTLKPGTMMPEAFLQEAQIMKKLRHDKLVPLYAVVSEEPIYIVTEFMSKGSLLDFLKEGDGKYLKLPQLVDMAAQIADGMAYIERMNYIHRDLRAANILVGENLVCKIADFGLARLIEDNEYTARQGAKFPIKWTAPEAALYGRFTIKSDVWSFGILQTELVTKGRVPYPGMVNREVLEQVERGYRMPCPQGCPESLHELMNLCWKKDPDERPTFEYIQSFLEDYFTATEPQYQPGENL

[17] = Protein binding in human plasma; format: ADME, cell-free; conditions: read-out: PPB (converted)
[18] = target: MAP/microtubule affinity-regulating kinase 3 (Homo sapiens, UniProt P27448); assay: Binding affinity to MARK3 in SILAC-labeled human MDA-MB-231 cells lysate by mass spectrometry based kinAffinity assay; format: subcellular; procedure, shortened: as §1
[19] = target: Proto-oncogene tyrosine-protein kinase Src (Homo sapiens, UniProt P12931); assay: Binding affinity to SRC in SILAC-labeled human MDA-MB-231 cells lysate by mass spectrometry based kinAffinity assay; format: subcellular; procedure, shortened: as §3
[20] = Efflux ratio of apparent permeability from basolateral to apical side over apical to basolateral side in human Caco2 cells at 10 uM after 2 hrs by LC-MS/MS analysis; format: ADME, cell-based; conditions: Caco-2
Procedure, shortened: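 Caco-2 monolayers differentiated 3 weeks, integrity checked by Lucifer yellow transport. Compound at 10 µM for 2 h; apical transport buffer (glucose, 10 mM HEPES, HBSS, pH 6.5, 100 µM Lucifer yellow), basolateral buffer pH 7.4. Papp = (dQ/dt)/C0A; efflux ratio = Papp(B→A)/Papp(A→B).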

[21] = Permeability of the compound in 0.025 M phosphate buffer at pH 7.4 assessed drug flux level after 5 hrs by PAMPA; format: ADME; conditions: pH 7.4, 5 h
Procedure, shortened: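 PAMPA: donor at 0.5 mM in pH 7.4 0.025 M phosphate buffer, diluted from 1 mM DMSO stock. Filters are coated with 1% phosphatidylcholine in dodecane, and the acceptor is 50% DMSO in phosphate buffer. Incubated 5 h at room temperature with gentle shaking. Donor and acceptor are analyzed by HPLC-UV to calculate Papp. Three plates were run on different days.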

[22] = target: Mitogen-activated protein kinase kinase kinase 20 (Homo sapiens, UniProt Q9NYL2); assay: Binding affinity to ZAK in SILAC-labeled human MDA-MB-231 cells lysate by mass spectrometry based kinAffinity assay; format: subcellular; procedure, shortened: as §3
[23] = Solubility of the compound […] after 24 hrs by UV-based HPLC analysis; format: physicochemical; conditions: DMSO
Procedure, shortened: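 Solubility in water: DMSO stock aliquots diluted into water, shaken 24 h at room temperature, filtered through 0.45 µm nylon, then quantified by HPLC-UV with a C18 column and 70% ACN. Run in triplicate.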

[24] = target: 5'-AMP-activated protein kinase subunit gamma-1 (Homo sapiens, UniProt P54619); assay: Binding affinity to PRKAG1 in SILAC-labeled human MDA-MB-231 cells lysate by mass spectrometry based kinAffinity assay; format: subcellular; procedure, shortened: as §3
Sequence of 5'-AMP-activated protein kinase subunit gamma-1 (P54619 whole entry): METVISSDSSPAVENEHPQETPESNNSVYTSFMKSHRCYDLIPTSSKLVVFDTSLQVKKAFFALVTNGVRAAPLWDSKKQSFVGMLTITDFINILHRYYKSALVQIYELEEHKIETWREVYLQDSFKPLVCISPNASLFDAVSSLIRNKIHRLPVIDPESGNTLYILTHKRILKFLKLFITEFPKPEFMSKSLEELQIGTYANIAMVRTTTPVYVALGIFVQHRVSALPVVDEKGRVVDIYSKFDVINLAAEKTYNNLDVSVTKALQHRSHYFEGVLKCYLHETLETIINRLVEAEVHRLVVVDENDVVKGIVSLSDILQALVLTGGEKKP

[25] = target: Ribosomal protein S6 kinase alpha-1 (Homo sapiens, UniProt Q15418); assay: Binding affinity to RPS6KA1 in SILAC-labeled human MDA-MB-231 cells lysate by mass spectrometry based kinAffinity assay; format: subcellular; procedure, shortened: as §3
Sequence of Ribosomal protein S6 kinase alpha-1 (Q15418 whole entry): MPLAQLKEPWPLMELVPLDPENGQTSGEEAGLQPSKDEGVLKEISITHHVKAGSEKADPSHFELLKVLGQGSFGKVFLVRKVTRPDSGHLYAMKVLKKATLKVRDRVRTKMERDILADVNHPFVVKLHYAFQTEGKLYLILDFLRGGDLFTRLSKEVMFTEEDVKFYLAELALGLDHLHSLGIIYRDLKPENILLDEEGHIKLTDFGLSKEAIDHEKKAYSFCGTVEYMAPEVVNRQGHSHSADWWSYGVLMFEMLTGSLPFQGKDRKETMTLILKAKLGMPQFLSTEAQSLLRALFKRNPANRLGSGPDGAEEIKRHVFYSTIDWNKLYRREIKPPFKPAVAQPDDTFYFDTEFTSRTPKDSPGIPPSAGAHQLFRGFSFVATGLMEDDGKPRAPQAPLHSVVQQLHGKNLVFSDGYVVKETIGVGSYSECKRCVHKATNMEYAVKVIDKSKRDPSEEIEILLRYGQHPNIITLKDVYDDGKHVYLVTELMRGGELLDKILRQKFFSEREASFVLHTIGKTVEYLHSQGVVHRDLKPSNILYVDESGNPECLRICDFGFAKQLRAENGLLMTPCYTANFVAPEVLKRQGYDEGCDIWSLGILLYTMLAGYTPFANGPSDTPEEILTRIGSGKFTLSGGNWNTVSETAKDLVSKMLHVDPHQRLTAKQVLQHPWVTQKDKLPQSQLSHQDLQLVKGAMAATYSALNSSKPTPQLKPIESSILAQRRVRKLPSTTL

[26] = target: Serine/threonine-protein kinase 10 (Homo sapiens, UniProt O94804); assay: Binding affinity to LOK in SILAC-labeled human MDA-MB-231 cells lysate by mass spectrometry based kinAffinity assay; format: subcellular; procedure, shortened: as §1

Row | Compound | clearance [1] | Kd(free) [2] | microsomal CLint at 5 µM [3] | microsomal CLint at 5 µM [4] | Kd(free) [5] | fraction unbound [6] | Papp A→B at 2 h, 10 µM [7] | half-life [8] | Kd(free) [9] | AUC [10] | Kd(free) [11] | Kd(free) [12] | Stability [13] | Kd(free) [14] | Kd(free) [15] | Kd(free) [16] | fraction unbound [17] | Kd(free) [18] | Kd(free) [19] | efflux ratio at 2 h, 10 µM [20] | also measured
1 | COc1cc2c(Oc3ccc(NS(=O)(=O)c4cc(F)ccc4F)cc3F)ccnc2cc1OCCCN1CCN(C)CC1 | 6.67 mL/min/kg | 24 nM | 143 µL/min/mg | 60.5 µL/min/mg | 122 nM | 0.028 | 7.4 ×10⁻⁶ cm/s | 18.7 h | 53 nM | 1430 ng·h/mL | 2448 nM | 270 nM | 96.3% | 4518 nM | 6917 nM | 178 nM | 0.009 | 3854 nM | 254 nM | 2.3 | permeability [21]: 24.3%; Kd(free) [22]: 1180 nM; solubility at 24 h [23]: 68.8 µM (≈ 42.4 µg/mL); Kd(free) [24]: 825 nM; Kd(free) [25]: 3152 nM; Kd(free) [26]: 3780 nM
2 | COc1cc2c(Oc3ccc(NS(=O)(=O)c4c(F)cccc4F)cc3F)ccnc2cc1OCCCN1CCN(C)CC1 | – | 8 nM | – | – | 16 nM | – | – | – | 48 nM | – | 4166 nM | 30 nM | – | 3545 nM | 8852 nM | 40 nM | – | 5622 nM | 96 nM | – | Kd(free) [22]: 3210 nM; Kd(free) [24]: 1871 nM; Kd(free) [25]: 5474 nM; Kd(free) [26]: 3039 nM
3 | COc1cc2c(Oc3ccc(NS(=O)(=O)c4cc(F)ccc4F)cc3F)ccnc2cc1OCCCN1CCCC(C)C1 (configuration not stated) | 11.7 mL/min/kg | – | 19.1 µL/min/mg | 18.3 µL/min/mg | – | 0.041 | 2.4 ×10⁻⁶ cm/s | 8.5 h | – | 669 ng·h/mL | – | – | 99.1% | – | – | – | 0.015 | – | – | 6.6 | permeability [21]: 46.1%; solubility at 24 h [23]: 18 µM (≈ 11.1 µg/mL)
